Legend:
[1] = molecular target: T1, Dual specificity mitogen-activated protein kinase kinase 4 (Homo sapiens, UniProt P45985); assay: Inhibition of MKK4 (unknown origin)
T1 sequence (P45985 whole entry): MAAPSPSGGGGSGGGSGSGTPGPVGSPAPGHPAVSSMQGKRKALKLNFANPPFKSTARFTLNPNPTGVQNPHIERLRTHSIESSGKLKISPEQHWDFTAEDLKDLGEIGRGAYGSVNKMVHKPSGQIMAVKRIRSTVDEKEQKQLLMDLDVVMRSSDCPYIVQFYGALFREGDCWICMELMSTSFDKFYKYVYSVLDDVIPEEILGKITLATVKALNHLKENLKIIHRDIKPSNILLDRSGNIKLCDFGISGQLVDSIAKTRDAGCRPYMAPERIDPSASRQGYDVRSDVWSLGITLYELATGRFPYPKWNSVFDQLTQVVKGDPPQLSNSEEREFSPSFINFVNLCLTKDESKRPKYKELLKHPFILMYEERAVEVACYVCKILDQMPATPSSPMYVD

[2] = molecular target: Mitogen-activated protein kinase 10 (Homo sapiens, UniProt P53779); assay: Inhibition of JNK3 (unknown origin)
[3] = molecular target: T2, Ephrin type-A receptor 1 (Homo sapiens) (UniProt P21709); assay: Inhibition of EphA1 (unknown origin) at 0.1 uM
T2 sequence (whole entry): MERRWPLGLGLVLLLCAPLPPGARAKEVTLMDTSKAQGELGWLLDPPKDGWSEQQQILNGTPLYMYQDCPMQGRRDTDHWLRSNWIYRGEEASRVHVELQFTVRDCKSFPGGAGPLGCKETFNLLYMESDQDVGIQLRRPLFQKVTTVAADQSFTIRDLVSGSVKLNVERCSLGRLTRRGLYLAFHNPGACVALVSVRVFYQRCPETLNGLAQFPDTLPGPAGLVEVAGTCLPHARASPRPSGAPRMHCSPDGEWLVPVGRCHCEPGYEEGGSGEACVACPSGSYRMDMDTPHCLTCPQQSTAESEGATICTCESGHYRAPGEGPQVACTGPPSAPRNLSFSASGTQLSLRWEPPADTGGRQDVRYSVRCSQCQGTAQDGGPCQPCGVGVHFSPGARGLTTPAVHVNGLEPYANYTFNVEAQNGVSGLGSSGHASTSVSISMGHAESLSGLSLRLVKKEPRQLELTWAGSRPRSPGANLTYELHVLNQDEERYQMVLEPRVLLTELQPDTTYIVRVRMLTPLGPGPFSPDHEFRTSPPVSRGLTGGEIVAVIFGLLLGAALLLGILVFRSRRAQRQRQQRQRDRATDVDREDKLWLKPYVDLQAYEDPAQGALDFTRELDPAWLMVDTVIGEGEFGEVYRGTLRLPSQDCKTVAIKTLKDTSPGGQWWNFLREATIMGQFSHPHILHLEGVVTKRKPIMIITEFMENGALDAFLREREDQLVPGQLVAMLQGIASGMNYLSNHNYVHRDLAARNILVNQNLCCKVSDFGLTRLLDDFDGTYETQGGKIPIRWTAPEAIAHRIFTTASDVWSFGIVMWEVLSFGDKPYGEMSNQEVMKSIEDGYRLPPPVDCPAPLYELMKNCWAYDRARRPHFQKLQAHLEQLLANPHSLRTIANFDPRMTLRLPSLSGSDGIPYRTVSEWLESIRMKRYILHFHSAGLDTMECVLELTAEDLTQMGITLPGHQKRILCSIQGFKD
How it was run: (§1)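 Kinase selectivity panel of 298 kinases, test compound at 0.1 μM, percent inhibition reported.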

[4] = molecular target: Proto-oncogene tyrosine-protein kinase Src (Homo sapiens) (UniProt P12931); assay: Inhibition of Src (unknown origin) at 0.1 uM; how it was run: as §1
[5] = test system: T3, Receptor-type tyrosine-protein kinase FLT3 (Homo sapiens), P36888 [D835Y]; assay: Inhibition of Flt3 D835Y mutant (unknown origin) at 0.1 uM; how it was run: as §1
T3 sequence (whole entry): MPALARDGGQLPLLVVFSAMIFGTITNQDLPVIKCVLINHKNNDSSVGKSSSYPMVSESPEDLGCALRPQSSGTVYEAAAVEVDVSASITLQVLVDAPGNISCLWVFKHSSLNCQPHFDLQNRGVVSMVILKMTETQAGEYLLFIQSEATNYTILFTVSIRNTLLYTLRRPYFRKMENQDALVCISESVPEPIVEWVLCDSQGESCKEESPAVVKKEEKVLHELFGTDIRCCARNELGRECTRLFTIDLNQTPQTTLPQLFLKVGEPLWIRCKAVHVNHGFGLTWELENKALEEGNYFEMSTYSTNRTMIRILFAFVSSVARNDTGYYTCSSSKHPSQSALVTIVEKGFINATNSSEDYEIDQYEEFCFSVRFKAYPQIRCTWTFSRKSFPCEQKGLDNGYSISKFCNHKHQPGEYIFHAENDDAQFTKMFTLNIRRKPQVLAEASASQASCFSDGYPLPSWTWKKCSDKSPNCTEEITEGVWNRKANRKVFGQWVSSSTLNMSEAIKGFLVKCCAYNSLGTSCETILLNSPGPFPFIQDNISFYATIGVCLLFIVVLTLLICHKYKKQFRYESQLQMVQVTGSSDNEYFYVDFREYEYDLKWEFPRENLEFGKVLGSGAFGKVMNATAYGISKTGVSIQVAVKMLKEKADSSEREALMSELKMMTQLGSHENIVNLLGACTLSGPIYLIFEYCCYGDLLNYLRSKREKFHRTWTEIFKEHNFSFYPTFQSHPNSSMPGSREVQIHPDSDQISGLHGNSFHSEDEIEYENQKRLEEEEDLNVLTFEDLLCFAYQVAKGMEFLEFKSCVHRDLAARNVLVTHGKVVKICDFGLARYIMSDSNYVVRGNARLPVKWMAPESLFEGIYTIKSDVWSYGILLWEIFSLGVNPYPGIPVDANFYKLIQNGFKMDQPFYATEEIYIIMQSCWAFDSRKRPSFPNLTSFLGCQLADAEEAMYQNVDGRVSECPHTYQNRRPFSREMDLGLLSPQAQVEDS

[6] = molecular target: Proto-oncogene tyrosine-protein kinase Src (Homo sapiens) (UniProt P12931); assay: Inhibition of Src_N1 (unknown origin) at 0.1 uM; how it was run: as §1
[7] = Plasma clearance in rat at 1 mg/kg, iv and 5 mg/kg, po; type: ADME, organism-based
How it was run: (§2)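 Single-compound PK. Intravenous dose 1 mg/kg given as a 60% PEG solution. Oral dose 5 mg/kg given as an aqueous suspension in 1% methylcellulose. Plasma clearance, steady-state volume of distribution, half-life and oral bioavailability were determined from these doses.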

[8] = Volume of distribution at steady state in dog at 1 mg/kg, iv and 5 mg/kg, po; type: ADME, organism-based, Canis lupus familiaris; conditions: in vivo, read-out: Vdss; how it was run: as §2

Sequence of Proto-oncogene tyrosine-protein kinase Src (Homo sapiens) (P12931 2-536 limits assumed): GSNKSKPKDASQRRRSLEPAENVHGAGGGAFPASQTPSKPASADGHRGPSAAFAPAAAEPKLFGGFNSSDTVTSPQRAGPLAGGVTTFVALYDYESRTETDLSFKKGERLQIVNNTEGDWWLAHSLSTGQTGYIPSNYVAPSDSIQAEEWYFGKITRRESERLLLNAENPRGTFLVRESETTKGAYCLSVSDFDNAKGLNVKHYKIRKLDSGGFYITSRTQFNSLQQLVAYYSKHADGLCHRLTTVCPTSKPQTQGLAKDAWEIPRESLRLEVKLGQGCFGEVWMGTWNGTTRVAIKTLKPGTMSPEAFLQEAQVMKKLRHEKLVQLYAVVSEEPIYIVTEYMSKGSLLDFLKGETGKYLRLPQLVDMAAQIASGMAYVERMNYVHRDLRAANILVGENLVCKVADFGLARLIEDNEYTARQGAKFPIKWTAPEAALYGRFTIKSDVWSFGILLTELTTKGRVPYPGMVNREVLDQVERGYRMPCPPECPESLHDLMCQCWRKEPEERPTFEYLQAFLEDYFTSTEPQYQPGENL
Sequence of Mitogen-activated protein kinase 10 (P53779 whole entry): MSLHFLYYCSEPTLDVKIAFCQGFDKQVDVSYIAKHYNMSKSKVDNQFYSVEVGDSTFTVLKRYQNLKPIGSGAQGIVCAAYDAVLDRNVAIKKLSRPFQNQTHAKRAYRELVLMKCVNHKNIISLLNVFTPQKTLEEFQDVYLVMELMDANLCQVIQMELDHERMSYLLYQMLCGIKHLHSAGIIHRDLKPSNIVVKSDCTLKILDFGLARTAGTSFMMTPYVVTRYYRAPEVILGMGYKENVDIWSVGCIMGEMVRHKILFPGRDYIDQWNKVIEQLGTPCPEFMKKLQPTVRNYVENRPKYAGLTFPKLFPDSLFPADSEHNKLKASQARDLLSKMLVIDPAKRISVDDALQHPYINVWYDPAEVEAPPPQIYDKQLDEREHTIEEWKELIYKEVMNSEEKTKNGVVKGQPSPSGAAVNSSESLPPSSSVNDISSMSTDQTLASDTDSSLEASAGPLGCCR

Structure (SMILES): N#Cc1ccnc(Nc2cc(C3CCN(C4COC4)CC3)cc(N3CCC(F)(F)C3)n2)c1
- IC50 [1]: > 5000 nM
- IC50 [2]: 364 nM
- inhibition [3]: > 80%
- inhibition [4]: > 80%
- inhibition [5]: > 80%
- inhibition [6]: > 80%
- clearance [7]: 30 mL/min/kg
- Vd [8]: 6.5 L/kg
